Assay results pooled from the literature.
KCNH2: Voltage-gated inwardly rectifying potassium channel KCNH2 (KCNH2, Homo sapiens, UniProt Q12809)

With N[C@H]1C(O)O[C@H](CO)[C@@H](O)[C@@H]1O (stereo partly shown) the viability was 102% (Caco-2; cell growth or viability, CCK-8; 10 mM).
The Tmax of CC(C)n1cc(C#N)c2cc(-n3cc(C(=O)O)cn3)ccc21 is reported as 4.01 h (human, plasma; oral, 300 mg, single dose, fasted, healthy volunteers).
The tracer uptake of COc1cccc(OC)c1-c1cc(C(=O)NC2(C(=O)O)C3CC4CC(C3)CC2C4)nn1-c1ccc(C(=O)N(C)CCCN(C)CCCN(C)C(=O)CN2CCN(CC(=O)[O-])CCN(CC(=O)[O-])CCN(CC(=O)[O-])CC2)cc1C(C)C.[177Lu+3] (stereo not shown) is reported as 0.28 %ID/g (HT-29; pancreas; 7 days, tumour-bearing).
CCOC(=O)C1=C(CN2CCC[C@@H]2C(=O)Nc2ccc(B(O)O)cc2)NC(c2nccs2)=N[C@H]1c1ccc(F)cc1Br has an inhibition of 31.8% (KCNH2; ion current, inhibitor, patch clamp; HEK293; 3 µM, pH 7.4).
The inhibition of CC(=O)N1CCC(C(=O)N2CCN3C(=O)c4cc(-c5ccccc5)ccc4NC(=O)C3C2)CC1 (stereo not shown) is reported as 2.6% (KCNH2; ion current, inhibitor, patch clamp; HEK293; 0.1 µM).
COc1ccc2c(c1)CN(C(=O)CCN1CCC(Cc3ccccc3)CC1)CC[S@@+]2[O-] has a Tmax of 0 h (male human, plasma; intravenous, 0.01 mg/kg, healthy volunteers).
The MRT(0-inf) of COc1nc(-c2cccc(-c3ccccc3)c2C)ccc1CNCCNC(=O)CCCCCCCCCCC(=O)N1CCN(CCNC(=O)c2cc3c(=O)n4cccc(C)c4nc3n(CCc3cccs3)c2=N)CC1 is reported as 13.6 h (male Sprague-Dawley rat, plasma; oral, 40 mg/kg).
CN1C[C@H](COc2nccc3c(NCc4ccco4)cc(Cl)nc23)OC1=O gave an inhibition of 21.4% (KCNH2; ion current, inhibitor; HEK293; 10 µM).
For C[C@H]1Oc2cc(cnc2N)-c2c(nn(C)c2C#N)CN(C)C(=O)c2ccc(F)cc21, the MRT(0-t) was 11.9 h (male Sprague-Dawley rat, plasma; oral, 50 mg/kg, single dose).
For O=C(COc1ccc(Cl)cc1)NC12CC(c3nnc([C@H]4C[C@@H](OC(F)(F)F)C4)o3)(C1)C2, the Tmax was 24 h (human, plasma; oral, 100 mg, single dose, fasted, healthy volunteers).
